Results: ChEMBL document CHEMBL2163314, “Potent aminocyclitol glucocerebrosidase inhibitors are subnanomolar pharmacological chaperones for treating gaucher disease” (J Med Chem, 2012)
Positions count from the first letter of the chain named. Active and inactive are the calls of the source. The rule behind the calls is not given here.

Key:
[1] = target: T1, Beta-galactosidase (Bos taurus) (UniProt Q58D55); experiment: Inhibition of bovine liver beta-galactosidase at 100 uM
T1 sequence (whole entry): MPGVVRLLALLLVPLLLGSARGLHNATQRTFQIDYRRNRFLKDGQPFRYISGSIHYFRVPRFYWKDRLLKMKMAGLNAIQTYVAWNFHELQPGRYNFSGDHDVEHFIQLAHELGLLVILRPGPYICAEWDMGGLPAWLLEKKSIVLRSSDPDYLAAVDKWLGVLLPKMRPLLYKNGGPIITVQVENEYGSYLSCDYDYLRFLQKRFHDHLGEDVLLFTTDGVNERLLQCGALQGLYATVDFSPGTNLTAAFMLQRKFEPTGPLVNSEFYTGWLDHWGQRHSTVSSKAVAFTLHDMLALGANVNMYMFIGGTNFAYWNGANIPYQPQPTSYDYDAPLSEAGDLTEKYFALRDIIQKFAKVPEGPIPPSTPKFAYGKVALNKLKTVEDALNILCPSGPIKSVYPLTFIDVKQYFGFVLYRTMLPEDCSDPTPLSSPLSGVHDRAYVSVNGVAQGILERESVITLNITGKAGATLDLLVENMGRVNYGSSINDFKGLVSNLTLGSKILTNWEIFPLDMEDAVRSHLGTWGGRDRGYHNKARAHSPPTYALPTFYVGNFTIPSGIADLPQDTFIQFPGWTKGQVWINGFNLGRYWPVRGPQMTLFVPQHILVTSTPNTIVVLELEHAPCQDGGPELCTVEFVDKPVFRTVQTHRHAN

[2] = target: T2, Alpha-galactosidase A (Homo sapiens) (UniProt P06280); experiment: Inhibition of lysosomal alpha-galactosidase in human fibroblast at 5 uM after 24 hrs
T2 sequence (whole entry): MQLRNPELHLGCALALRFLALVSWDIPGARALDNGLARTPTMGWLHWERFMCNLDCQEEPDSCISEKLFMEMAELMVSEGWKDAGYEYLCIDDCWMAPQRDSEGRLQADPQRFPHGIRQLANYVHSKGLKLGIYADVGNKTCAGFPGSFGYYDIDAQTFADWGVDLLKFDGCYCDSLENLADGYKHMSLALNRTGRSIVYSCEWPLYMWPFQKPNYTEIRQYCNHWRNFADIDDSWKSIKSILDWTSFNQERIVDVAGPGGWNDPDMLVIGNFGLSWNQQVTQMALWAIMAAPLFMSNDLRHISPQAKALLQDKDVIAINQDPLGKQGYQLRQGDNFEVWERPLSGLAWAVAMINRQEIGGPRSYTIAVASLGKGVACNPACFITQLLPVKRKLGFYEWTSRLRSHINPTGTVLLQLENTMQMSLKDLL

[3] = target: Lysosomal alpha-glucosidase (Homo sapiens) (UniProt P10253); experiment: Inhibition of lysosomal alpha-glucosidase in human fibroblast at 5 uM after 24 hrs
[4] = Cytotoxicity against human fibroblasts at 5 uM; type: cell-based; conditions: fibroblast
[5] = Cytotoxicity against human fibroblasts at 50 uM; type: cell-based; conditions: fibroblast
[6] = target: T3, Lysosomal acid glucosylceramidase (Homo sapiens) (UniProt P04062); conditions: 50 uM
T3 sequence (whole entry): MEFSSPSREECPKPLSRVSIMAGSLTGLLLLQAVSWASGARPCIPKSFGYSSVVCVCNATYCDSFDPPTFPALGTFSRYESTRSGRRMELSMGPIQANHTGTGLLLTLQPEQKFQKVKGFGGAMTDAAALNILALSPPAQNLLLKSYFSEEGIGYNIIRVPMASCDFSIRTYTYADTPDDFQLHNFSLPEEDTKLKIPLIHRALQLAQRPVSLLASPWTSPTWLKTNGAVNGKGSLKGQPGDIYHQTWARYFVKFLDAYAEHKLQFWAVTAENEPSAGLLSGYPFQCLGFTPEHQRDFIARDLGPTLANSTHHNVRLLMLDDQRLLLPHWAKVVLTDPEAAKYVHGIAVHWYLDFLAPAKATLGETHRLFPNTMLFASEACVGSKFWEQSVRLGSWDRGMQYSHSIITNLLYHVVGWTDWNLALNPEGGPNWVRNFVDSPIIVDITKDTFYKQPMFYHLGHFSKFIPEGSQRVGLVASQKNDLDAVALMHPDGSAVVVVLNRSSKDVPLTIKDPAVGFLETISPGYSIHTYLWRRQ

[7] = test system: T4, Lysosomal acid glucosylceramidase (Homo sapiens), P04062 [N409S]; experiment: Agonist activity at glucosylceramidase N370S mutant in lymphoblast obtained from gauchers patient using 4-methylumbelliferyl-beta-D-glucopyranoside as substrate preincubated at 1 to 5000 nM for 3 days measured 2 hrs post substrate addition by fluorescence assay relative to untreated control; type: functional
T4 sequence (whole entry): T3 sequence (whole entry) with N409S
Summary of the method: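 Patient-derived N370S homozygous lymphoblasts (RPMI-1640, 15% FBS, 37 °C, 5% CO2; passages 5–16) seeded at 2 × 10^5 cells/well, exposed to compound for 3 days. Cells washed in PBS and lysed in water by sonication. Homogenate incubated with 6 mM 4-MU-β-glucoside in 0.1 M citrate phosphate pH 5.2 with 0.25% taurocholate and 0.1% Triton X-100, 37 °C, 2 h. Fluorescence read at 355/460 nm; activity normalized to untreated cells; triplicate.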

Row | Structure (SMILES) | inhibition [1] | inhibition [2] | inhibition [3] | Activity [4] | Activity [5] | inhibition [6] | Activity [7]
1 | CCCCCCCCCN[C@H]1[C@H](O)[C@@H](O)[C@H](O)[C@@H](O)[C@@H]1O |  |  |  |  |  | 23% | inactive
2 | CCCCCCCCCN[C@H]1[C@H](O)[C@@H](O)[C@H](O)[C@@H](O)[C@@H]1OC.Cl |  |  |  |  |  | 23% | 
3 | CCCCCCCCCN[C@@H]1[C@H](O)[C@@H](O)[C@H](O)[C@@H](O)[C@@H]1O | 74% |  |  |  |  | 23% | inactive

Now from value to molecule, other results behind:

Row | inhibition [1] | inhibition [2] | inhibition [3] | Structure (SMILES) | Activity [4] | Activity [5] | inhibition [6] | Activity [7]
4 | 74% |  |  | CCCCCCCCCO[C@H]1[C@@H](N)[C@H](O)[C@@H](O)[C@H](O)[C@H]1O.Cl |  |  |  | 
5 | 74% | inactive | inactive | CCCCCCCCCN[C@H]1[C@H](O)[C@@H](O)[C@H](O)[C@@H](O)[C@H]1OCCCCCCCCC.Cl | Non-toxic | Toxic |  | 
6 |  | < 16% | < 16% | CCCCCCCCCN[C@H]1[C@H](O)[C@@H](O)[C@H](O)[C@@H](O)[C@@H]1OCCCCCCCCC.Cl | Non-toxic | Toxic |  | 
7 |  | < 16% | < 16% | CCCCCCCCCN(CCCCCCCCC)[C@@H]1[C@H](O)[C@H](O)[C@@H](O)[C@H](O)[C@H]1O.Cl | Non-toxic | Toxic |  | inactive
